# This is a sample that favours compounds with a hit; in the whole collection about 3% have one here.
# SENP6 block – SENP6 protease inhibition | Recombinant SENP6 catalytic domain, aminoluciferin luminescence | Q9GZR1 | AID 2599 | inhibition, % at 10 µM | actives 1.8% (n = 330,000);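 active = inhibition above about 50% at the single tested dose, limit read from the data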
# Target sequence (Q9GZR1 628-1112 limits assumed): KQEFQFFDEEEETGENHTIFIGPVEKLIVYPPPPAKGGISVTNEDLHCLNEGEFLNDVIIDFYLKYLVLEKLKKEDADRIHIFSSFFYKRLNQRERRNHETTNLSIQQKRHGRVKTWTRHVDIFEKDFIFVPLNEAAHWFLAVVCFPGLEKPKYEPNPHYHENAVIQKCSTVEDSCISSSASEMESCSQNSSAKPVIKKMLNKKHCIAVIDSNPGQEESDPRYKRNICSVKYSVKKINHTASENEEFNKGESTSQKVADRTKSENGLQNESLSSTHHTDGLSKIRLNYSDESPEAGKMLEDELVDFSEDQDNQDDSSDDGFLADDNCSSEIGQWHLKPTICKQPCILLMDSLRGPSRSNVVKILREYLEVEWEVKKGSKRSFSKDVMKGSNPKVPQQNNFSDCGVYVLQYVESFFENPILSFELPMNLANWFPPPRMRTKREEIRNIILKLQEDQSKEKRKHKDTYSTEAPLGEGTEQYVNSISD
# SENP7 inh – blocks the human protease SENP7; Q9BQF6; recombinant SENP7, Z-RLRGG-aminoluciferin luminescence, 40 min; AID 434973; actives 1.5% (n = 330,000); inhibition, % at 5 µM;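 active = inhibition above about 50% at the single test dose, limit read from the data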
# Apaf1 inhib – inhibitors of human Apaf-1 apoptosome; O14727; reconstituted apoptosome caspase-3 activity, DEVD-Rh110 fluorescence; inhibition, % at 20 µM; actives 0.71% (n = 330,000); active = inhibition of at least 40% at 20 µM
#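 System: Apoptosome proteins | Medium: Hepes pH 7.5 with detergent and BSA | Also added: Cytochrome c trigger plus (Z-DEVD)2-Rh110 caspase-3 substrate | Incubation: 30 min compound preincubation, 50 min activation, room temperature | Detection: Rhodamine 110 fluorescence at Ex 480/Em 540 nm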
# SENP8 block-1 – SENP8 (human) protease inhibition | Q96LD8 | recombinant SENP8, Nedd8 substrate fluorescence | inhibition, % at 20 µM | actives 0.64% (n = 360,000) | AID 602440; in the data active = inhibition mostly above about 40%, no sharp cut-off; inactive = mostly below about 27%
# SENP8 block-2 – SENP8 protease inhibition; Q96LD8; inhibition, % at 10 µM; actives 1.2% (n = 330,000); purified SENP8, Z-RLRGG-aminoluciferin cleavage, luminescence; in the data active = inhibition above about 50%
# UBC13 polyUb – inhibitors of human UBC13 polyubiquitin chain formation; P61088; TR-FRET; inhibition, % at 20 µM; actives 0.47% (n = 330,000); AID 485273; in the data active = inhibition above about 45%, passing the limit was not always enough
# Target sequence (P61088 whole entry, looked up): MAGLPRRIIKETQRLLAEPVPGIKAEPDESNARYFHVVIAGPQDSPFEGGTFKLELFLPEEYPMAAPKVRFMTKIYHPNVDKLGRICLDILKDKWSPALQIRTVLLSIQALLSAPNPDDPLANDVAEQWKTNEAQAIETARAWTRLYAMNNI
# SENP8 conf – confirmation of human SENP8 protease inhibitors; shares compounds with SENP7 inh; Recombinant SENP8, Z-RLRGG-aminoluciferin luminescence, 60 min; inhibition, % at 12.5 µM; actives 40% (n = 6,200);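 active = mean inhibition across replicates above about 50%, limit read from the data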
# SENP6 conf – human SENP6 inhibition, confirmed; shares compounds with SENP7 inh; recombinant SENP6, Z-RLRGG-aminoluciferin luminescence; inhibition, % at 12.5 µM; actives 58% (n = 6,200)
# SENP7 confirm – human SENP7 inhibition, confirmed. shares compounds with SENP7 inh. recombinant SENP7, Z-RLRGG-aminoluciferin luminescence, 40 min. inhibition, % at 12.5 µM. actives 69% (n = 6,200)
# Casp3 select – selectivity test for SENP inhibitors: human caspase-3 inhibition; purified caspase-3, Z-DEVD-aminoluciferin luminescence, 60 min; shares compounds with SENP7 inh; inhibition, % at 12.5 µM; actives 60% (n = 6,200); AID 488918;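 active = mean inhibition above about 50%, limit read from the data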
# SENP luc ctr – counter-screen for SENP inhibitors: luminescence interference | shares compounds with SENP7 inh | Pre-incubated SENP8/Z-RLRGG-aminoluciferin, luciferase luminescence interference | inhibition, % at 12.5 µM | actives 39% (n = 6,200);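 active = mean inhibition above about 50% when retested at one dose, limit read from the data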
# Hits are given with their value; - = inactive; . = no result shown.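 The calls were made as follows, unless noted: active = mean inhibition above about 50% in the one-dose retest (limit read from the data); inactive = the rest.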
SMILES,SENP6 block,SENP7 inh,Apaf1 inhib,SENP8 block-1,SENP8 block-2,UBC13 polyUb,SENP8 conf,SENP6 conf,SENP7 confirm,Casp3 select,SENP luc ctr
CCCc1[nH]n(-c2nc3ccccc3s2)c(=O)c1C=NCCCN(CC)CC,68.3,-,-,-,-,-,-,-,-,60.4,57.3
Cc1ccc(OCc2nc(-c3cccs3)no2)c([N+](=O)[O-])c1,-,52.7,-,-,-,-,66.5,65.4,80.1,-,-
O=C(O)COc1ccc(NC(=O)c2ccc3c(c2)C(=O)N(C2CCCCC2)C3=O)cc1,.,.,.,-,.,.,.,.,.,.,.
COC(=O)C1=C(C)N(Cc2ccccc2)C(=NCc2cc(OC)c(OC)c(OC)c2)N[C@H]1c1ccccc1,-,-,-,.,-,-,.,.,.,.,.
O=C(NCc1ccccc1)c1cccc(COc2ccc3c(c2)CCC3)c1,-,-,-,-,-,-,.,.,.,.,.
CC(C)CNC(=O)C1(C)CCCN1Cc1ccc(S(C)(=O)=O)cc1 (stereo not given),.,.,.,-,.,.,.,.,.,.,.
Oc1[nH]c2ccccc2c1C=Nc1ccc2c(c1)OCO2,86.3,-,-,-,75.6,-,66.9,88.0,99.4,83.1,-
C=C(C)C(O)CC/C(C)=C/Cc1c(O)ccc(C(=O)/C=C/c2ccc(O)cc2)c1O (stereo not given),88,65,-,-,90,-,97,96,99,-,-
N#Cc1c(/N=C/c2cccs2)sc2c1CCC2,65,95,-,-,79,-,-,-,-,-,-
O=C(N=Nc1c(O)[nH]c2ccccc12)Nc1ccccc1,.,.,.,-,.,.,.,.,.,.,.
O=C(NCCc1ccccc1)c1ccc2c(c1)OCO2,57,57,-,-,-,-,52,-,82,78,57
CCN1C(=O)/C(=C/N2CCc3ccccc32)SC1=S,-,56,-,-,-,-,-,-,-,-,-
COc1ccc(/C(N)=N/OC(=O)c2cccs2)cc1,77,-,-,-,58,-,64,74,95,75,82
CSc1ccc(C2C(C(=O)c3ccco3)=C(O)C(=O)N2c2nnc(SC)s2)cc1 (stereo not given),75,-,-,-,-,-,-,-,-,-,-
CN=C1S/C(=C\c2ccc(N3CCCC3)c(F)c2)C(=O)N1C,73.3,70.8,-,-,-,-,-,-,-,-,-
O=C(CSc1nc2ccsc2c(=O)n1NC(=O)c1ccccc1)NCc1ccco1,-,-,-,-,-,-,.,.,.,.,.
Cc1nnc(N2C(=O)C(O)=C(C(=O)c3ccco3)C2c2ccc(C(C)(C)C)cc2)s1 (stereo not given),86,-,-,-,-,-,-,-,-,-,-
CN(C)C(=O)CN1CCN(Cc2nc(CC3CC3)no2)CC1,73.0,-,-,-,-,-,-,-,-,-,-
CCOC(=O)c1c(C)[nH]c(C(=O)Nc2ccc3c(c2)OCO3)c1C,-,83.7,-,.,59.5,-,-,80.5,96.5,79.4,-
Cc1cccc(C)c1NC(=O)C1(C)CN(S(C)(=O)=O)CC(=O)N1CCCn1ccnc1 (stereo not given),.,.,.,-,.,.,.,.,.,.,.
O=C(Nc1ccccc1)c1cc(C2CCCCN2C(=O)c2cccs2)on1 (stereo not given),.,.,.,-,.,.,.,.,.,.,.
Cc1ccc(-c2ccc(C(=O)Nc3cccc(F)c3)o2)c2ccccc12,-,-,-,-,-,-,.,.,.,.,.
C[C@H](CO)N1C[C@H](C)[C@@H](CN(C)Cc2cccnc2)Oc2ncc(-c3cccc(C#N)c3)cc2C1=O,.,.,.,-,.,.,.,.,.,.,.
O=c1c2c(nc3cc(-c4ccccc4)[nH]n13)CCS2,78.1,-,-,-,68.9,-,-,-,-,-,-
C[C@@H]1CN([C@H](C)CO)C(=O)CCCn2nncc2CO[C@@H]1CN(C)S(=O)(=O)c1cccs1,.,.,.,-,.,.,.,.,.,.,.
SMILES,SENP6 block,SENP7 inh,Apaf1 inhib,SENP8 block-1,SENP8 block-2,UBC13 polyUb,SENP8 conf,SENP6 conf,SENP7 confirm,Casp3 select,SENP luc ctr
CN(C(=O)COC(=O)COc1ccc2ccccc2c1)c1ccccc1,.,.,.,-,.,.,.,.,.,.,.
COc1ccc2oc(C(=O)Nc3nccs3)c(C)c2c1,-,83.3,-,-,-,-,-,-,-,-,-
Cc1ccc(Nc2nc(Cl)c(C=O)s2)cc1Cl,94.3,87.1,-,-,93.2,-,68.9,96.4,85.0,52.0,-
CCOC(=O)C1=CCN(S(=O)(=O)c2ccc(F)cc2)C1c1ccc(Cl)c(Cl)c1 (stereo not given),.,.,.,-,.,.,.,.,.,.,.
Nc1c(Cl)cc2c(c1Br)Cc1ccccc1-2,.,.,.,-,.,.,.,.,.,.,.
NC(Cc1ccc(Cl)cc1)c1csc(NC(=O)NCC2CCCCC2)n1 (stereo not given),.,.,.,-,.,.,.,.,.,.,.
CN(Cc1ccccc1)C(=O)c1csc([C@@H]2O[C@H](CO)[C@@H](O)[C@H]2O)n1,.,.,.,-,.,.,.,.,.,.,.
COc1ccc(C(=O)Nc2ccc(N3CCCC3)cc2)cc1OC,94.4,-,-,-,94.6,-,87.6,97.8,101.7,97.8,89.3
O=C(Nc1ccc(F)c(Cl)c1)C1Cc2c(-c3ccccc3Oc3ccccc3)ccnc2O1 (stereo not given),.,.,.,-,.,.,.,.,.,.,.
COc1ccc(-c2cn3cc(C(=O)NN)ccc3n2)cc1,-,-,-,-,-,-,.,.,.,.,.
O=C(O)c1ccc(N/N=C/c2ccc(F)c(F)c2)cc1,98,97,-,-,97,-,99,100,102,97,98
Cc1ccc(CN2C(=O)CCC2(C)c2nnnn2Cc2ccccc2)cc1 (stereo not given),.,.,.,-,.,.,.,.,.,.,.
COc1ccc(-c2cc(C(=O)NCc3cccc(Cl)c3)[nH]n2)c(C)c1,.,.,.,-,.,.,.,.,.,.,.
O=C(Nc1ccc(F)cc1)C(c1cc2ccccc2o1)N1CCN(c2ccncc2)CC1 (stereo not given),.,.,.,-,.,.,.,.,.,.,.
CC(C)(C)NC(=O)C(C1CC1)n1c(=O)c(-c2ccco2)nc2ccccc21 (stereo not given),.,.,.,-,.,.,.,.,.,.,.
Nc1c(Cl)cc2c(c1Oc1ccccc1)C(=O)c1ccccc1C2=O,58.1,-,-,-,-,-,-,-,-,-,-
Cc1cc(=O)[nH]c(SCC(=O)c2ccccc2)c1C#N,74,-,-,-,60,-,72,74,94,82,79
O=C(Nc1ccccc1)c1cc(-c2ccccc2Cl)no1,88,85,-,-,69,-,81,81,95,69,74
CC(C)NC1=C(Cl)C(=O)c2ccccc2C1=O,55.9,-,63.2,51.7,-,-,-,-,-,-,-
O=C(Nc1cccc(O)c1)c1cc(-c2ccco2)on1,92,-,-,-,84,-,90,91,98,90,90
COc1ccc2oc(=O)c(-c3nc(C)cs3)cc2c1,-,92,-,-,75,-,-,-,-,-,-

# Assay outcomes (PubChem BioAssay)
